Laboratory results as given in ChEMBL document CHEMBL1145097 (J Med Chem, 2003).

Experiments:
Rattus norvegicus [1] = assay: In vivo intraperitoneal effective dose to block fear conditioning in rats was determined by FPS (fear potentiated startle) model of anxiety; type: functional; conditions: ip
Outline: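 Fear-potentiated startle anxiety model in rats. Compound given ip and measurement taken 1 h after administration. 8 rats/group. ED50 reported as mean, with ED50 values from individual experiments (95% confidence interval).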

Rattus norvegicus [2] = assay: Amount in vivo in rat brain after intraperitoneal dose of 3 mg/Kg; type: ADME, organism-based; conditions: ip, read-out: Brain level
Outline: (§1)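 Rats given 3 mg/kg ip; brain (hippocampus) and plasma drug levels measured 1 h after dosing. Mean ± SEM, n = rats per group.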

[3] = target: Metabotropic glutamate receptor 1 (Homo sapiens, UniProt Q13255); assay: Tested for in vitro antagonistic activity against Metabotropic glutamate receptor 1; type: functional
Outline: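 Ca2+ flux assay at mGlu1a, with compounds tested in both agonist and antagonist modes. Initial screen at 10 µM; concentration-response curves generated where inhibition was seen.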

Rattus norvegicus [4] = assay: (§2) Amount in vivo in rat plasma after intraperitoneal dose of 3 mg/Kg; type: ADME, organism-based; conditions: ip, read-out: Plasma level; outline: as §1
[5] = LogD value was determined; type: physicochemical; conditions: octanol/water
Outline: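 log D determined by an HPLC method.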

Rattus norvegicus [6] = assay: Amount in vivo in rat cerebrospinal fluid (CSF) after oral dose of 30 mg/Kg; conditions: read-out: CSF levels
[7] = target: T1, Amine oxidase [flavin-containing] A (Mus musculus, UniProt Q64133); assay: Tested for in vitro antagonistic activity against Monoamine oxidase A; type: functional
T1 sequence (Q64133 whole entry): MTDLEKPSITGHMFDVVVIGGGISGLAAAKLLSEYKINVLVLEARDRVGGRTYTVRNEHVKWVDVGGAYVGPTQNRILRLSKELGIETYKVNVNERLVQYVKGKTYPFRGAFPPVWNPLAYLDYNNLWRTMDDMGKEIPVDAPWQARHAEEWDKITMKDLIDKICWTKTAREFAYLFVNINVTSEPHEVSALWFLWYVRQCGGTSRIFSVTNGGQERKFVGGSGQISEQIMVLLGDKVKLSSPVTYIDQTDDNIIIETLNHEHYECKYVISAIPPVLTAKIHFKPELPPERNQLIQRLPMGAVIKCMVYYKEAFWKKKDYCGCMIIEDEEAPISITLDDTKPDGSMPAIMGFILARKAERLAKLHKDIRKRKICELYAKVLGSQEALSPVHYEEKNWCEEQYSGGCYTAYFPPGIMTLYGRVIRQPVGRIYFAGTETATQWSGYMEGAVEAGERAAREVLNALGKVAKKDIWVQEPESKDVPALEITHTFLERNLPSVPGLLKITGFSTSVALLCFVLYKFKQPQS
Outline: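 Displacement of [125I]RTI-55 binding at MAOA. IC50 given with range in parentheses. Initial screen at 10 µM, followed by concentration-response curves where inhibition was detected.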

[8] = target: T2, Glutamate receptor ionotropic, NMDA 2B (Homo sapiens, UniProt Q05586+Q13224); assay: Tested for in vitro antagonistic activity against recombinant human N-methyl-D-aspartate glutamate receptor 2B; type: functional
Outline: (§3)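 Cell line stably expressing recombinant human NR1A/2B NMDA receptors. Inhibition of NMDA/glycine-evoked rise in intracellular Ca2+. Six-point concentration-response curve with 8-22 cells per concentration.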

[9] = target: Metabotropic glutamate receptor 5 (Rattus norvegicus, UniProt P31424); assay: Tested for displacement of [3H]3-methoxy-5-(pyridin-2-ylethynyl) pyridine from Metabotropic glutamate receptor 5 in rat cortical membrane; type: cell membranes
Outline: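 Rat cortical membranes; displacement of [3H]-3-methoxy-5-(pyridin-2-ylethynyl)pyridine bound to native mGlu5. Geometric mean with standard deviation and number of replicates.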

[10] = target: Metabotropic glutamate receptor 5 (Homo sapiens, UniProt P41594); assay: Tested in vitro against human recombinant Metabotropic glutamate receptor 5 stably expressed in LtK cells by [Ca2+] flux assay using glutamate as agonist
[11] = target: T1, Amine oxidase [flavin-containing] A; assay: Tested for in vitro antagonistic activity against Monoamine oxidase; type: functional
Outline: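 Radioligand displacement of [125I]RTI-55 ([125I]methyl (1R,2S,3S,5S)-3-(4-iodophenyl)-8-methyl-8-azabicyclo[3.2.1]octane-2-carboxylate) from MAO-A. Compounds were first screened at 10 µM.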

[12] = as §2; type: ADME, organism-based; conditions: ip, read-out: Plasma level; outline: as §1
[13] = target: T2, Glutamate receptor ionotropic, NMDA 2B; assay: Tested for in vitro antagonistic activity against human N-methyl-D-aspartate glutamate receptor 2B; type: functional; outline: as §3

Sequence of Metabotropic glutamate receptor 5 (Rattus norvegicus, UniProt P31424) (P31424 whole entry): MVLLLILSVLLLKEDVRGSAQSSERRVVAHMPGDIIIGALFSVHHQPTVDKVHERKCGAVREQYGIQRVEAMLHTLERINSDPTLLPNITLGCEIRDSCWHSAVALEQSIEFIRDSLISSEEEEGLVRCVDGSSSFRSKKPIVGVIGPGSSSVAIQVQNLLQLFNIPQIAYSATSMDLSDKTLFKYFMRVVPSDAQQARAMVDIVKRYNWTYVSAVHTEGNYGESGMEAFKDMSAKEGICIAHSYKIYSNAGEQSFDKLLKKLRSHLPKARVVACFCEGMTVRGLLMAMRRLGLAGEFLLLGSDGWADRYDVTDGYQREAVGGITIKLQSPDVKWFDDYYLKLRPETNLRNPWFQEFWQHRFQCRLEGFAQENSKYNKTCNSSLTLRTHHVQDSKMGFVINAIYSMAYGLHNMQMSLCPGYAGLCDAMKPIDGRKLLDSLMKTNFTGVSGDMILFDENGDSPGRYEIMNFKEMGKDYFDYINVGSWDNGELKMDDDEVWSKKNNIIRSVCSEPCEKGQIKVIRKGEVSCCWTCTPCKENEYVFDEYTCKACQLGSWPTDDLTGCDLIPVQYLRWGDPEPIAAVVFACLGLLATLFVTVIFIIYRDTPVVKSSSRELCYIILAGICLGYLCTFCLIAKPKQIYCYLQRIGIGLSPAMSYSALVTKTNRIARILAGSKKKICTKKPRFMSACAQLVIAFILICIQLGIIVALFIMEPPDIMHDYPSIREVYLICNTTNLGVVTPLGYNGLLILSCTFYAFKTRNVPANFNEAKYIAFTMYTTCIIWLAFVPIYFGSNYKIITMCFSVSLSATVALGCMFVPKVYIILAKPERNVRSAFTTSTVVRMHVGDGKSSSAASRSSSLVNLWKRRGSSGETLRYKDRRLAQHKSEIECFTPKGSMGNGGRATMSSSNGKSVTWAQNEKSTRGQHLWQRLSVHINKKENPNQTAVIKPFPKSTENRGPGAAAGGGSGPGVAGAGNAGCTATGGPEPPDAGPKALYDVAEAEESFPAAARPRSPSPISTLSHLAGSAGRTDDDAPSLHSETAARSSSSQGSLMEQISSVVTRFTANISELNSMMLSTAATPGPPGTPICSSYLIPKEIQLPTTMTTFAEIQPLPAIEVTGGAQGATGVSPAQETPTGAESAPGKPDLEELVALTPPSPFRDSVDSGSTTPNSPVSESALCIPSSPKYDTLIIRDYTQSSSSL
Sequence of Metabotropic glutamate receptor 5 (Homo sapiens, UniProt P41594) (P41594 whole entry): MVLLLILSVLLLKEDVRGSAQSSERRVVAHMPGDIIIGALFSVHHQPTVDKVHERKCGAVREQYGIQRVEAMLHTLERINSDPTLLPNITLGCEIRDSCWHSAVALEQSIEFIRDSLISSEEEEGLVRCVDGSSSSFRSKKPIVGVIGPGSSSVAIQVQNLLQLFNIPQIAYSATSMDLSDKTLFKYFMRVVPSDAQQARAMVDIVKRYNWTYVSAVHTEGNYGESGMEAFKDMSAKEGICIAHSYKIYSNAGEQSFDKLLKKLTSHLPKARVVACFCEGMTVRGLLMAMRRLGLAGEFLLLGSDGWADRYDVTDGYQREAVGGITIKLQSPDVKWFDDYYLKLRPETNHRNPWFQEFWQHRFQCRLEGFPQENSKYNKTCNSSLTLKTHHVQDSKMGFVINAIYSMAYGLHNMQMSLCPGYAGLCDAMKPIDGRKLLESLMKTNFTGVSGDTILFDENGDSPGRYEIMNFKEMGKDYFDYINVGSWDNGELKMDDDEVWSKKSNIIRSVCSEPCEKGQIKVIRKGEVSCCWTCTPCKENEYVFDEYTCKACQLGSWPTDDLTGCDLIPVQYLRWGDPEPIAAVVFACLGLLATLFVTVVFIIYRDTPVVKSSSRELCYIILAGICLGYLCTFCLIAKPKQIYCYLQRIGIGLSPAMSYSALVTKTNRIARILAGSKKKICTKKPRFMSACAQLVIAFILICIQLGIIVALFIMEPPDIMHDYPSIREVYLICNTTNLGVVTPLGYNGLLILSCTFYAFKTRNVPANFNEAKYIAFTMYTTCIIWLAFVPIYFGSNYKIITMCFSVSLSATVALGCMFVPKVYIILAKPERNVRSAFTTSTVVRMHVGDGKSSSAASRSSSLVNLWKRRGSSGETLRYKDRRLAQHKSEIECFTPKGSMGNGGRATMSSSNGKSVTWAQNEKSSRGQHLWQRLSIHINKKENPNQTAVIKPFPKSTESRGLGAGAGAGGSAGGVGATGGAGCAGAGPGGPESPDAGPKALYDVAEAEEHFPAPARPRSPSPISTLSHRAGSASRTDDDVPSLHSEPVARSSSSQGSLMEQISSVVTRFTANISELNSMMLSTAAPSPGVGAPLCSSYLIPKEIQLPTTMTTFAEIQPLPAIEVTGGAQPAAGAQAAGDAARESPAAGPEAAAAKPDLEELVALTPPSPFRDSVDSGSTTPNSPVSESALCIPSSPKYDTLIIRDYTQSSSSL
T2 sequence (Q13224 whole entry, one chain of several): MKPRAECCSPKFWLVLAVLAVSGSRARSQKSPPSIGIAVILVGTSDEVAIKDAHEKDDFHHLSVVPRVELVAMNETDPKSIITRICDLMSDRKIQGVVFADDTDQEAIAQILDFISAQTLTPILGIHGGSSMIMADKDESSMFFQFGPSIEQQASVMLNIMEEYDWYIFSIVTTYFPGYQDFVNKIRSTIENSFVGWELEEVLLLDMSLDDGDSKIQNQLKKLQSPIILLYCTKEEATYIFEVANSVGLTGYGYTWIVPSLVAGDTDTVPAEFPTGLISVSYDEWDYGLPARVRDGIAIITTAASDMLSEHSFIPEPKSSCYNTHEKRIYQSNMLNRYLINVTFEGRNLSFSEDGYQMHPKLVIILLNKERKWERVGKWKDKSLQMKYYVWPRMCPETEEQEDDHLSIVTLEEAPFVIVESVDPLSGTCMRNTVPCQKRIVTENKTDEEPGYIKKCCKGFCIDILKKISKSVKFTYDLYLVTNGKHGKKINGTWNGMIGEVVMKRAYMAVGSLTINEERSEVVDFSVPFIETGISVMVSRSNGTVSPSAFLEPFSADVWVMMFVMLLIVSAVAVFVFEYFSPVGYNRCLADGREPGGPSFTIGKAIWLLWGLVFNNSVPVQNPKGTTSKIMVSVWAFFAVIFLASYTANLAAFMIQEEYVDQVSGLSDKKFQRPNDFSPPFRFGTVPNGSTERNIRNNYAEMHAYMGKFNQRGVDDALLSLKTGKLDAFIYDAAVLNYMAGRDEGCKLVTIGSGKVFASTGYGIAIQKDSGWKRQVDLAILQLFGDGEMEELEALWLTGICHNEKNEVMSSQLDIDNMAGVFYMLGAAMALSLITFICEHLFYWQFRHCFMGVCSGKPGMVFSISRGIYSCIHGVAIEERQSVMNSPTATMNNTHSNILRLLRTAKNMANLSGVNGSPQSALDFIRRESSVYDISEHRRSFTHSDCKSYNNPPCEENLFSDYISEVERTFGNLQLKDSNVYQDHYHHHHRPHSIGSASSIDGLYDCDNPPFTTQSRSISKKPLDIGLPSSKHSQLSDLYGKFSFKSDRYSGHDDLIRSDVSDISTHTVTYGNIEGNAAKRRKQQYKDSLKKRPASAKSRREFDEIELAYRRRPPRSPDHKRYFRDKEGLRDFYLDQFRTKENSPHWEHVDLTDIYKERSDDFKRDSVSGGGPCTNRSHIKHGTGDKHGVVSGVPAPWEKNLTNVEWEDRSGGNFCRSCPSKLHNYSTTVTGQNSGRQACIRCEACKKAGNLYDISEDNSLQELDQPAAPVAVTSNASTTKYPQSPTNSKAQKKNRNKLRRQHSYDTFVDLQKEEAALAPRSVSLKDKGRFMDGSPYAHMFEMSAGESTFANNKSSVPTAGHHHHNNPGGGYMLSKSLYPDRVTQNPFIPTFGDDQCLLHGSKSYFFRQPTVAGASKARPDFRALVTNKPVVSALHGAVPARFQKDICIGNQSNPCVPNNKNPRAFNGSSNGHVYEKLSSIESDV
Sequence of Metabotropic glutamate receptor 1 (Q13255 whole entry): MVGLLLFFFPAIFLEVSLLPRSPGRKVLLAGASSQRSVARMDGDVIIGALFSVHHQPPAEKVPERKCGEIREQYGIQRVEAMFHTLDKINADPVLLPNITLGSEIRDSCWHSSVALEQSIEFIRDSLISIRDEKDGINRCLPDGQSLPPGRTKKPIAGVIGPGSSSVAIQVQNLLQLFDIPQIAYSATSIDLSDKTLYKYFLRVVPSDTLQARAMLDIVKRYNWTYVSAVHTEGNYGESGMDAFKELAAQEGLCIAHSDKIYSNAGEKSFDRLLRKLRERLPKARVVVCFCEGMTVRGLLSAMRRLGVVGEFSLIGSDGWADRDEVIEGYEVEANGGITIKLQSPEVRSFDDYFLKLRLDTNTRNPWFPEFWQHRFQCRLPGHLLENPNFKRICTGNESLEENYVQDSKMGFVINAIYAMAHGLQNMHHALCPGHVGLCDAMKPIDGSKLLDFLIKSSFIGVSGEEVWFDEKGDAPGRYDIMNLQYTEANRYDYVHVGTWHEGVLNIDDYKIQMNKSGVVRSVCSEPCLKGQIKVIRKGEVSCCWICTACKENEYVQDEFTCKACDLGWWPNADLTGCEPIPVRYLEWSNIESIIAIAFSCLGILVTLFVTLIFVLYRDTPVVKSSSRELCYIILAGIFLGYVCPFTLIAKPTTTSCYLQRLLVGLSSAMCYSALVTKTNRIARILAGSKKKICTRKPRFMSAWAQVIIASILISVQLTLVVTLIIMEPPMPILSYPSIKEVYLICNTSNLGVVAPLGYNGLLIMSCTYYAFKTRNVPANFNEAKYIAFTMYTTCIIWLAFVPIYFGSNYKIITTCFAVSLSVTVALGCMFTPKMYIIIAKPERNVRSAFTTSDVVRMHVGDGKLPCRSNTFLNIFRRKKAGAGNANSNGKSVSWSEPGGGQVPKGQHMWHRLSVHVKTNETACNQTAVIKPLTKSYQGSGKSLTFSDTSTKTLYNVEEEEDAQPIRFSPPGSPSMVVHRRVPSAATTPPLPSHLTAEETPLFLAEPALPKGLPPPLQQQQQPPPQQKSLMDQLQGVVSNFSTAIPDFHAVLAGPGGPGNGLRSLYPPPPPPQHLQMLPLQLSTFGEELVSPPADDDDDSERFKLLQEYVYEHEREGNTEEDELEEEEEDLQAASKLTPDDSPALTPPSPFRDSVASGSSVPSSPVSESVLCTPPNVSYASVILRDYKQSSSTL

SMILES	logD [5]	Ki [9]	IC50 [10]	further results
Cc1nc(C#Cc2cccnc2)cs1	2.1			ED50 (Rattus norvegicus [1]): 1 mg/kg; concentration (Rattus norvegicus [2]): 1400 nM; IC50 [3]: > 100000 nM; concentration (Rattus norvegicus [4]): 1200 nM; concentration (Rattus norvegicus [6]): 1000 nM; IC50 [7]: 30000 nM; IC50 [8]: > 300000 nM
Cc1nc(C#Cc2ccncc2)cs1	2.1	214 nM	122 nM	
Cc1nc(C#Cc2ccccc2)cs1	3.3	6 nM	6 nM	
C(#Cc1cscn1)c1ccccc1	2.6	142 nM	97 nM	
Cc1nc(C#Cc2ccccn2)cs1	1.9	48 nM	53 nM	
Cc1csc(C#Cc2ccccc2)n1	2.6	32 nM	13 nM	
C(#Cc1nccs1)c1ccccc1	3.2	153 nM	81 nM	
Cc1cccc(C#Cc2ccccc2)n1	3.5			IC50 [11]: 8000 nM; ED50 (Rattus norvegicus [1]): 5 mg/kg; concentration (Rattus norvegicus [2]): 830 nM; IC50 [3]: > 100000 nM; concentration [12]: 390 nM; concentration (Rattus norvegicus [6]): 210 nM; IC50 [13]: 18000 nM
